In the library only some 3.1% were active in any assay of this set; here they are far more common.
KCNK9 inh = inhibitors of human KCNK9 two-pore domain potassium channel. Q9NPC2. HEK293 KCNK9, FluxOR thallium flux fluorescence; hits give low values. B-score at 10 µM. hit rate 1.2% among 310,000;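 active = ratio B-score over 3 SD below the library mean, with starting fluorescence within 5 SD of its mean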;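 note: negative B-score means less thallium flux so channel inhibition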
hERG rescue = compounds protecting human hERG from proarrhythmic drug block. CHO-hERG, FluxOR thallium flux, dofetilide IC70 present. activation (rescue from dofetilide block), less the hit threshold, % at 10 µM. Q12809. hit rate 0.51% among 310,000;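 active = activation above the mean of controls blocked by dofetilide plus 5 SD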;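 note: thallium influx through hERG after potassium depolarization seen as dye fluorescence rise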
KCNK3 block = human KCNK3 channel inhibition, primary screen; O14649; CHO-KCNK3 thallium flux, FluxOR fluorescence; hits give low values; B-score at 10 µM; hit rate 0.84% among 340,000; AID 602410;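 active = B-score under library mean minus 4 SD, starting fluorescence ratio at most library mean plus 5 SD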;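 note: more negative B-score means stronger inhibition of thallium flux through KCNK3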
Target sequence (O14649 whole entry, looked up): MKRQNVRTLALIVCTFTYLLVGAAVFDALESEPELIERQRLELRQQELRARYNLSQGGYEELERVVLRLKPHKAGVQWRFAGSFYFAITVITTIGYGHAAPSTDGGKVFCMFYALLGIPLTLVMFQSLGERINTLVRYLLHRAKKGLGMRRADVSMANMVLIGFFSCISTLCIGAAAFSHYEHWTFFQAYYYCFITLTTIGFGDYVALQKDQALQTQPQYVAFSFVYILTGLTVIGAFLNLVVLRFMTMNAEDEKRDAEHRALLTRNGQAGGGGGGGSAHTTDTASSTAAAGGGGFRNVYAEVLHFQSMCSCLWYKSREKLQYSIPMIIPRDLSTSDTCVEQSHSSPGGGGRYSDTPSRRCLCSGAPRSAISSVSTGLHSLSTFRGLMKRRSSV
KCNQ1 block = human KCNQ1 channel inhibition | P51787 | CHO-K1 KCNQ1, FluxOR thallium flux fluorescence; hits give high values | B-score at 10 µM | hit rate 1.3% among 310,000 | AID 2642;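 active = compounds whose thallium flux B-score, printed positive for inhibition, exceeds three library SD while starting fluorescence stays within three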;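 note: channel opened by potassium depolarization with thallium stimulus after 20 min compound exposure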
KCNQ1 act = human KCNQ1 channel potentiation or activation. P51787. CHO-K1 KCNQ1, thallium flux FluxOR fluorescence; hits give high values. B-score at 10 µM. hit rate 0.35% among 310,000;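 active = fluorescence ratio B-score, a plate-corrected score, at least three library SD, with initial intensity B-score within 5 SD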
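Assay system: CHO-K1 cells stably expressing KCNQ1; Medium: assay buffer with matched DMSO; Also added: K+/Tl+ depolarizing stimulus; Dosing: single dose; Timing: dye 90 min, compound 20 min, room temperature; Measured by: kinetic FluxOR thallium fluorescence, 10-s 1-Hz baseline, 110-s post-stimulus read; Read-out: peak-minus-minimum fluorescence over initial fluorescence, negative-control normalized, B-scored.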
KCNK3 inh conf = human KCNK3 channel inhibition, confirmation assay | shares compounds with KCNK3 block | CHO-KCNK3 thallium flux, FluxOR fluorescence; 0% buffer, 100% carvedilol maximal block | ratio percent of control, % at 10 µM | hit rate 99% among 2,400 | AID 651638;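 active = ratio percent of control, averaged over triplicates, above buffer control mean plus 5 SD, cut at about 64% in these data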;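 note: ratio is the fluorescence rise from min to max over baseline after thallium stimulus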
KCNK3 noninduced = KCNK3 inhibitor counter-screen hit in non-induced cells | shares compounds with KCNK3 block | non-induced KCNK3 parental cells, FluxOR thallium flux; hits give low values | thallium flux ratio (lower = more inhibition) at 10 µM | hit rate 40% among 2,400 | AID 651747;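 active = thallium flux ratio, averaged over three wells, more than 5 SD below the buffer control mean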;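 note: host cells are CHO cells without KCNK3 induction; ratio is peak minus trough fluorescence over baseline then normalized to buffer controls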
The depositor's hits bear a star; i = inactive; nt = no result shown.

SMILES | KCNK9 inh | hERG rescue | KCNK3 block | KCNQ1 block | KCNQ1 act | KCNK3 inh conf | KCNK3 noninduced
CCOC(=O)c1cc2ccc3ccccc3c2s1 | i | -2 | -9.8* | i | i | 99* | i
CC(C)n1ncc2c(C(=O)NCCc3ccc(F)cc3)cc(C3CC3)nc21 | nt | nt | i | nt | nt | nt | nt
CC(=O)C1=C(C)NC(SCC(=O)c2ccc(Cl)c(Cl)c2)=C(C#N)C1c1ccco1 (stereo not given) | -7.8* | -4 | -11* | i | i | 125* | 0.16*
CCC(C)(C)n1nnnc1C(c1cc(OC)ccc1OC)N1CCN(Cc2ccccc2)CC1 (stereo not given) | -7.6* | -4 | -11* | i | i | 107* | i
c1ccc2c(-c3c[nH]c4ccccc34)c3ccccc3nc2c1 | i | 1 | -10* | i | i | 123* | i
CN(C(=O)c1ccc(NC(=O)Cc2ccc(NC(=O)C3CCN(C(=O)c4ccccc4)CC3)cc2)cc1)C1CCCC1 | nt | nt | i | nt | nt | nt | nt
CCn1c(=NC(=O)c2cccc(N3C(=O)CCC3=O)c2)sc2c(C)ccc(OC)c21 | i | -13 | -9.4* | i | i | 106* | i
CCNC(=S)N/N=C1\CCCCc2ccccc21 | i | 1 | i | i | i | nt | nt
O=C(c1ccc(Br)s1)N1CCN(c2ccccn2)CC1 | i | -6 | i | i | i | nt | nt
COc1ccc(N2CCN(CC(=O)Nc3c(C)cc(C)cc3C)CC2)cc1 | i | -5 | i | i | i | nt | nt
CCOC(=O)c1ccccc1NC(=O)C(C)Oc1ccccc1 (stereo not given) | i | -9 | -10* | i | i | 78* | i
Cc1cccc(OCc2nc(C#N)c(NCc3ccc4c(c3)OCO4)o2)c1 | i | -11 | -11* | i | i | 138* | 0.1*
CN(C(=O)c1cccc(NC(=O)Cc2ccc(NC(=O)C3CCCN(S(=O)(=O)c4cccc([N+](=O)[O-])c4)C3)cc2)c1)C1CCCC1 (stereo not given) | nt | nt | i | nt | nt | nt | nt
Cc1ccc(-c2nc(=S)c3c(n2Cc2ccco2)CCCC3)cc1 | nt | nt | i | nt | nt | nt | nt
COc1ccc(Cl)c2sc(N3CCN(C(=O)c4ccco4)CC3)nc12 | i | -18 | -10* | i | i | 86* | i
O=C(CN1CCc2ccccc2C1)Nc1ccc(OC(F)(F)F)cc1 | i | -3 | i | i | i | nt | nt
COc1ccc2c(C)cc(N3CCN(c4ccc(F)cc4)CC3)nc2c1 | i | -4 | -9.5* | i | i | 114* | i
O=C(Nc1nc(-c2cccs2)cs1)c1ccc(Cl)s1 | i | 4 | -23* | i | i | 86* | i
COc1ccccc1C(=O)Nc1cccc(SC)c1 | i | -17 | i | i | i | nt | nt
O=C(O)Cn1cc(CN2CCOCC2)c2ccccc21 | i | 3 | i | i | i | nt | nt
CCC(C(=O)O/N=C(\N)c1ccc(Cl)cc1)c1ccccc1 (stereo not given) | -6.6* | -5 | -10* | i | i | 108* | i
CN(C)c1ccc(N=Nc2ccccc2C(=O)OCC(=O)N2CCCC2)cc1 | i | -6 | i | i | i | nt | nt
COc1cc(/C=C(/C#N)C(=O)Nc2cc(C(F)(F)F)ccc2Cl)ccc1OCC(=O)Nc1cccc(C(F)(F)F)c1 | nt | nt | i | nt | nt | nt | nt
C[C@H](CO)N1C[C@H](C)[C@@H](CN(C)CC2CCCCC2)Oc2c(NC(=O)C3CC3)cccc2C1=O | nt | nt | -12* | nt | nt | 104* | i
COc1cccc(Cn2c(=O)ccc3ccccc32)c1 | i | -9 | i | i | i | nt | nt
SMILES | KCNK9 inh | hERG rescue | KCNK3 block | KCNQ1 block | KCNQ1 act | KCNK3 inh conf | KCNK3 noninduced
O=c1c2ccccc2nc(SCc2nnc(-c3ccccc3Br)o2)n1-c1ccccc1 | -6.9* | -7 | -12* | i | i | 117* | i
Cc1ccc(C(=O)Nc2cccc(NC(=O)c3cccs3)c2)c(C)c1 | -7* | -3 | -11* | i | i | 85* | i
CN(C)c1cccc(C(=O)OCC(=O)Nc2ccccc2-c2ccccc2)c1 | i | -1 | i | i | i | nt | nt
CCC(=O)NC(c1ccc(Cl)cc1Cl)c1ccc2cccnc2c1O (stereo not given) | i | -6 | i | i | i | nt | nt
CC(C)(CNC(=O)c1ccc([N+](=O)[O-])c(Cl)c1)CNC(=O)c1ccc([N+](=O)[O-])c(Cl)c1 | -7.9* | -20 | -9.8* | i | i | 131* | 0.15*
Cc1cc(N(C)C)nc(Nc2ccccc2)n1 | nt | nt | i | nt | nt | nt | nt
COc1ccc(/C=C2\COc3ccccc3C2=O)c(OC)c1 | i | -12 | -9.6* | i | i | 121* | i
C[C@@H](C(=O)O)[C@H]1C[C@]1(C)[C@H](NC(=O)OCc1ccccc1)c1ccccc1 | i | -7 | i | i | i | nt | nt
CCN1CCSc2ccc(C(=O)NCc3ccccc3Br)cc21 | i | -15 | -9.7* | i | i | 104* | 0.15*
CC(C)C(=O)Nc1c(-c2ccccc2Cl)c(=O)c2ccccc2n1C | i | -4 | i | i | i | nt | nt
COc1cc(CN(C)Cc2cc(=O)oc3cc(C)c(Cl)cc23)ccc1OC(F)F | i | -8 | -10* | i | i | 106* | i
O=C(Nc1ccccc1Cl)N1CCCN(c2nc(-c3ccccc3)ns2)CC1 | -7* | -11 | -12* | i | i | 112* | i
CC(=O)N(/N=C1/C(=O)Nc2ccccc21)c1ccccc1 | i | -9 | -9* | i | i | 125* | 0.12*
CCc1cc(C(=O)Nc2cc(S(=O)(=O)N(C)C)ccc2C)sc1C | i | -10 | -9.3* | i | i | 90* | i
CN(CC(=O)N1CCN(Cc2ccccc2)CC1)S(=O)(=O)c1ccc(Br)cc1 | i | -5 | i | i | i | nt | nt
CC(=O)c1cnc(N(C)C)s1 | i | -9 | i | i | i | nt | nt
COC(=O)C1=C(C)N=C2SCCC(=O)N2C1c1ccc(C(=O)OC)cc1 (stereo not given) | i | -10 | -8.9* | i | i | 78* | 0.15*
CCOc1cc(NC(=O)C2CC2)c(OCC)cc1NC(=O)c1ccccc1OCC | i | -16 | -8.7* | i | i | 102* | i
Cc1ccc(-c2csc(NC(=O)C3=COCCO3)n2)cc1 | i | -5 | i | i | i | nt | nt

Source: PubChem BioAssay (Johns Hopkins Ion Channel Center)
